Assays:
[1] = target: Calcium/calmodulin-dependent protein kinase type II subunit delta (Homo sapiens) (UniProt Q13557); test: Binding affinity to wild-type human partial length CAMK2D (M1 to E329 residues) expressed in bacterial expression system assessed as residual binding level at 1 uM by Kinomescan method relative to control
[2] = target: Dual specificity protein kinase CLK1 (Homo sapiens) (UniProt P49759); test: Binding affinity to wild-type human full length CLK1 (M1 to I484 residues) expressed in bacterial expression system assessed as residual binding level at 1 uM by Kinomescan method relative to control
How it was run: (§1)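 Active-site-directed KinomeScan competition binding panel covering 468 kinases, compound tested at 1 μM. Each readout is the kinase signal remaining with compound, expressed as a percentage of the DMSO control. […]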

[3] = test system: Epidermal growth factor receptor (Homo sapiens), P00533 [G719C]; test: Binding affinity to human partial length EGFR G719C mutant (R669 to V1011 residues) expressed in bacterial expression system assessed as residual binding level at 1 uM by Kinomescan method relative to control
How it was run: (§2)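 KinomeScan active site-directed competition binding panel (468 kinases), compound tested at 1 μM. Result expressed as remaining kinase signal versus DMSO control (percent of control).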

[4] = target: Mitogen-activated protein kinase 1 (Homo sapiens) (UniProt P28482); test: Binding affinity to wild-type human full length ERK2 (M1 to S360 residues) expressed in bacterial expression system assessed as residual binding level at 1 uM by Kinomescan method relative to control; how it was run: as §1
[5] = target: Receptor-type tyrosine-protein kinase FLT3 (Homo sapiens) (UniProt P36888); test: Binding affinity to wild-type human partial length FLT3 (V592 to Y969 residues) expressed in bacterial expression system assessed as residual binding level at 1 uM by Kinomescan method relative to control
[6] = test system: Receptor-type tyrosine-protein kinase FLT3 (Homo sapiens), P36888 [N841I]; test: Binding affinity to human partial length FLT3 N841I mutant (V592 to Y969 residues) expressed in bacterial expression system assessed as residual binding level at 1 uM by Kinomescan method relative to control; how it was run: as §2
[7] = target: Tyrosine-protein kinase JAK1 (Homo sapiens) (UniProt P23458); test: Binding affinity to wild-type human partial length JAK1 JH1 catalytic domain (V856 to K1154 residues) expressed in bacterial expression system assessed as residual binding level at 1 uM by Kinomescan method relative to control
[8] = test system: Mast/stem cell growth factor receptor Kit (Homo sapiens), P10721 [V559D]; test: Binding affinity to human partial length KIT V559D mutant (Y545 to D952 residues) expressed in bacterial expression system assessed as residual binding level at 1 uM by Kinomescan method relative to control; how it was run: as §2
[9] = target: Dual specificity mitogen-activated protein kinase kinase 3 (Homo sapiens) (UniProt P46734); test: Binding affinity to wild-type human full length MEK3 (M1 to S318 residues) expressed in mammalian expression system assessed as residual binding level at 1 uM by Kinomescan method relative to control
How it was run: (§3)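 KinomeScan, an active site-directed competition binding panel of 468 kinases. The test compound was at 1 μM. The readout is remaining kinase binding as a percentage of the DMSO control. Scores above 35% were treated as weak binding and not listed.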

[10] = target: Dual specificity mitogen-activated protein kinase kinase 4 (Homo sapiens) (UniProt P45985); test: Binding affinity to wild-type human partial length MEK4 (S84 to D399 residues) expressed in mammalian expression system assessed as residual binding level at 1 uM by Kinomescan method relative to control
[11] = target: Serine/threonine-protein kinase Nek2 (Homo sapiens) (UniProt P51955); test: Binding affinity to wild-type human partial length NEK2 (M1 to K309 residues) expressed in bacterial expression system assessed as residual binding level at 1 uM by Kinomescan method relative to control
[12] = target: Platelet-derived growth factor receptor alpha (Homo sapiens) (UniProt P16234); test: Binding affinity to wild-type human partial length PDGFRA (V575 to D1002 residues) expressed in mammalian expression system assessed as residual binding level at 1 uM by Kinomescan method relative to control
How it was run: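 Active-site-directed competition binding panel of 468 kinases (KinomeScan), compound at 1 μM. The read-out is kinase remaining bound, given as a percentage of the DMSO control. […]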

[13] = target: Phosphatidylinositol 4-phosphate 5-kinase type-1 gamma (Homo sapiens) (UniProt O60331); test: Binding affinity to wild-type human partial length PIP5K1C (M1 to T668 residues) expressed in mammalian expression system assessed as residual binding level at 1 uM by Kinomescan method relative to control
[14] = target: Phosphatidylinositol 5-phosphate 4-kinase type-2 beta (Homo sapiens) (UniProt P78356); test: Binding affinity to wild-type human full length PIP5K2B (M1 to T416 residues) expressed in bacterial expression system assessed as residual binding level at 1 uM by Kinomescan method relative to control; how it was run: as §3
[15] = target: RAF proto-oncogene serine/threonine-protein kinase (Homo sapiens) (UniProt P04049); test: Binding affinity to wild-type human partial length RAF1 (I330 to T640 residues) expressed in bacterial expression system assessed as residual binding level at 1 uM by Kinomescan method relative to control
[16] = target: Serine/threonine-protein kinase RIO1 (Homo sapiens) (UniProt Q9BRS2); test: Binding affinity to wild-type human full length RIOK1 (M1 to K568 residues) expressed in bacterial expression system assessed as residual binding level at 1 uM by Kinomescan method relative to control
How it was run: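 Active-site-directed competition binding screen across a 468-kinase panel, run with the test compound at 1 μM. The read-out is the kinase signal remaining relative to a DMSO control, reported as a percentage. […]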

[17] = target: Serine/threonine-protein kinase tousled-like 1 (Homo sapiens) (UniProt Q9UKI8); test: Binding affinity to wild-type human partial length TLK1 (K447 to A754 residues) expressed in bacterial expression system assessed as residual binding level at 1 uM by Kinomescan method relative to control
[18] = target: BDNF/NT-3 growth factors receptor (Homo sapiens) (UniProt Q16620); test: Binding affinity to wild-type human partial length TRKB (Q547 to G838 residues) expressed in mammalian expression system assessed as residual binding level at 1 uM by Kinomescan method relative to control
[19] = target: Wee1-like protein kinase 2 (Homo sapiens) (UniProt P0C1S8); test: Binding affinity to wild-type human partial length WEE2 (M204 to K492 residues) expressed in bacterial expression system assessed as residual binding level at 1 uM by Kinomescan method relative to control
[20] = target: Serine/threonine-protein kinase WNK4 (Homo sapiens) (UniProt Q96J92); test: Binding affinity to wild-type human partial length WNK4 (A31 to D461 residues) expressed in mammalian expression system assessed as residual binding level at 1 uM by Kinomescan method relative to control
How it was run: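 Active site-directed competition binding panel (KinomeScan, 468 kinases). Test compound at 1 μM. Read-out is kinase binding remaining versus DMSO control, expressed as percent of control. Scores above 35% are treated as weak binding.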

Phosphatidylinositol 5-phosphate 4-kinase type-2 beta (Homo sapiens), sequence (P78356 whole entry, the tested form may be a part): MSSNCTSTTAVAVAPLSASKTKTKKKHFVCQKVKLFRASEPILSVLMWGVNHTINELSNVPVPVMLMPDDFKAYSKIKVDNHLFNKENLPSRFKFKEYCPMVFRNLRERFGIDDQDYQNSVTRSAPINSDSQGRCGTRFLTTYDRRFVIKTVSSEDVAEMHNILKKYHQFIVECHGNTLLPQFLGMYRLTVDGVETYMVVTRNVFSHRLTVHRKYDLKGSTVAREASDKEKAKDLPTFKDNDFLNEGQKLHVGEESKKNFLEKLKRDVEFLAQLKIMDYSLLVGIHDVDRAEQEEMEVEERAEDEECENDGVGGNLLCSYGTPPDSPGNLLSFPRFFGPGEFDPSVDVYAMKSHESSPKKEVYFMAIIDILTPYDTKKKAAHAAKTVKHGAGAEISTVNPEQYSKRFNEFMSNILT
Serine/threonine-protein kinase WNK4 (Homo sapiens), sequence (Q96J92 whole entry, the tested form may be a part): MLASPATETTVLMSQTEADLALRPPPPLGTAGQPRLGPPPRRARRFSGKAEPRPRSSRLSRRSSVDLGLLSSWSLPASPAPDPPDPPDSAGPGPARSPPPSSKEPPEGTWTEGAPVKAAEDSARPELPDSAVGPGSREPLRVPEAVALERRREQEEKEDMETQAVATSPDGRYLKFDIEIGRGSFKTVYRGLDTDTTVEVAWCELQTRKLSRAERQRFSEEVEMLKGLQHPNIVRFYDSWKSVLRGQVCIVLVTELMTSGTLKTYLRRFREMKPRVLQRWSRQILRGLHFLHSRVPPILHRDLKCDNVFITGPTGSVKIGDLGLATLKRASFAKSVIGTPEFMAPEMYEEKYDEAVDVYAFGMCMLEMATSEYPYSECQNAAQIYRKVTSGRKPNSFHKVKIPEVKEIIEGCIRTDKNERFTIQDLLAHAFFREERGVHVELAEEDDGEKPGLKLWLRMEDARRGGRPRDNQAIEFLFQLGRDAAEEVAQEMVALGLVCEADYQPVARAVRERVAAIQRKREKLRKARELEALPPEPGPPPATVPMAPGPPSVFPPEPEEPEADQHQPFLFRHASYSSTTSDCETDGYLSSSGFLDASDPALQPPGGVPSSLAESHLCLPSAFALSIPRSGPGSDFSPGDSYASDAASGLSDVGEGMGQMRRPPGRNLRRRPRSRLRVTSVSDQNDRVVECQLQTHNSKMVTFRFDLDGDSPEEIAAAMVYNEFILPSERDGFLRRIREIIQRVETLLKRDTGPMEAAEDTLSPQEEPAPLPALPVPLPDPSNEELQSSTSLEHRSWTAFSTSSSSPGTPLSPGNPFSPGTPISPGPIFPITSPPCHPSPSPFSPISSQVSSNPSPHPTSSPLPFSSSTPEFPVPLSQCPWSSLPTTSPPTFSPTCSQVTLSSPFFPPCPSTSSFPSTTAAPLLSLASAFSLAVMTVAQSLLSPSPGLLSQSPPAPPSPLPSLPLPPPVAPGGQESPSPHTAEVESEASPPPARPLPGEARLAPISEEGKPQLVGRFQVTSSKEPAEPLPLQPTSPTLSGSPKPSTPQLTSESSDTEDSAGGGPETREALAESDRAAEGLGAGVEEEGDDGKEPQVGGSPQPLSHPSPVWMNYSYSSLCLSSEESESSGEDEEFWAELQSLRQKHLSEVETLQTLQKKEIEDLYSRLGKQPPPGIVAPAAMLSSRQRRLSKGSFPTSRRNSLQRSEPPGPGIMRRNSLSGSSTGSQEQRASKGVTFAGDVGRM
Serine/threonine-protein kinase Nek2 (Homo sapiens), sequence (P51955 whole entry, the tested form may be a part): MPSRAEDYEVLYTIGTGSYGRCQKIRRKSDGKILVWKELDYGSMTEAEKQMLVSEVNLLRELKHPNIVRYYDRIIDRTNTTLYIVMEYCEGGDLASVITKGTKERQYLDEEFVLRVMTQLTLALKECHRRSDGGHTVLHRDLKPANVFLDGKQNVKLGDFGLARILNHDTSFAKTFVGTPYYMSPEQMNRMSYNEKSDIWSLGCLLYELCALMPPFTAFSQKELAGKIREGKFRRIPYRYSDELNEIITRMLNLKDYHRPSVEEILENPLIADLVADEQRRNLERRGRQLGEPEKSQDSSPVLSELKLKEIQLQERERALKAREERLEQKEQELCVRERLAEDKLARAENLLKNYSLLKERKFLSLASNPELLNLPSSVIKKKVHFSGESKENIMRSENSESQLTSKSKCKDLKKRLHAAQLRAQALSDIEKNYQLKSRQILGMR
Serine/threonine-protein kinase RIO1 (Homo sapiens), sequence (Q9BRS2 whole entry, the tested form may be a part): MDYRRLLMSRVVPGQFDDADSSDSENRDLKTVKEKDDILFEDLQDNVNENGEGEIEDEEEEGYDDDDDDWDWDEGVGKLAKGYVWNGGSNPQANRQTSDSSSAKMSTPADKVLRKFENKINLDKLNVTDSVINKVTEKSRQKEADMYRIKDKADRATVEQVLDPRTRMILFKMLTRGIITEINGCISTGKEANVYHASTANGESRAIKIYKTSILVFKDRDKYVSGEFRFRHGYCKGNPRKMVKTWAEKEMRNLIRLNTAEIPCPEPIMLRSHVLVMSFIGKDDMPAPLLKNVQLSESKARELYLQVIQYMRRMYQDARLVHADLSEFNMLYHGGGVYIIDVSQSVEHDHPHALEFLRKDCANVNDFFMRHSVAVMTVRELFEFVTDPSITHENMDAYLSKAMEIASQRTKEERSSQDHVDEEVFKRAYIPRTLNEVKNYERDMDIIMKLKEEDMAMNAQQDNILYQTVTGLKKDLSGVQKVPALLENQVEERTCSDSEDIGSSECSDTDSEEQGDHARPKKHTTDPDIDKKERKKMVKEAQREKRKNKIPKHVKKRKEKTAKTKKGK
Mast/stem cell growth factor receptor Kit (Homo sapiens), P10721 [V559D], sequence (P10721 whole entry V559D, the tested form may be a part): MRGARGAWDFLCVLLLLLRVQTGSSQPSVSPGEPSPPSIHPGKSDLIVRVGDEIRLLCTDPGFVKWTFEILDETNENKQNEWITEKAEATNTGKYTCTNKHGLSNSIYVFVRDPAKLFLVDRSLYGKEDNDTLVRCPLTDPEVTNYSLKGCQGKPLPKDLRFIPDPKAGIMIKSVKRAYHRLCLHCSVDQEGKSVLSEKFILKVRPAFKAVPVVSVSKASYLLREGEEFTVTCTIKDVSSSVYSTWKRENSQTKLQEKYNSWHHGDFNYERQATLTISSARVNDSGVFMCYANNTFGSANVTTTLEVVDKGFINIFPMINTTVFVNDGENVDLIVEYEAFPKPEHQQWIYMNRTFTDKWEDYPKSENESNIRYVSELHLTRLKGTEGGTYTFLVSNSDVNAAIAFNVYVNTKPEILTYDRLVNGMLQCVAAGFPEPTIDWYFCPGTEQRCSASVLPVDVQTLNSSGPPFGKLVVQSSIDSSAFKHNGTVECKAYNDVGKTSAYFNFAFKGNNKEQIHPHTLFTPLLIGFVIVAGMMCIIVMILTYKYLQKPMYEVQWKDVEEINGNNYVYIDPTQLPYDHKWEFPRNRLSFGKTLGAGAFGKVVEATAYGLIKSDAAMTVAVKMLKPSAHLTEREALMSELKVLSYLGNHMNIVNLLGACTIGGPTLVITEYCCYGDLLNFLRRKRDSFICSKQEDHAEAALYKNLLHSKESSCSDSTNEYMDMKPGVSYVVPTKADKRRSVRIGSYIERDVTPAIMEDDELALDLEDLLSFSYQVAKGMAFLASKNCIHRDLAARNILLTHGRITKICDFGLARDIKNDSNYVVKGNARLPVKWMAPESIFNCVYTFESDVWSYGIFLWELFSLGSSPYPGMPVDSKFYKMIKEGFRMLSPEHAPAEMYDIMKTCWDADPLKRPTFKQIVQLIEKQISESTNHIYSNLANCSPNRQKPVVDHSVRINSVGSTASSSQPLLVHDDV
Phosphatidylinositol 4-phosphate 5-kinase type-1 gamma (Homo sapiens), sequence (O60331 whole entry, the tested form may be a part): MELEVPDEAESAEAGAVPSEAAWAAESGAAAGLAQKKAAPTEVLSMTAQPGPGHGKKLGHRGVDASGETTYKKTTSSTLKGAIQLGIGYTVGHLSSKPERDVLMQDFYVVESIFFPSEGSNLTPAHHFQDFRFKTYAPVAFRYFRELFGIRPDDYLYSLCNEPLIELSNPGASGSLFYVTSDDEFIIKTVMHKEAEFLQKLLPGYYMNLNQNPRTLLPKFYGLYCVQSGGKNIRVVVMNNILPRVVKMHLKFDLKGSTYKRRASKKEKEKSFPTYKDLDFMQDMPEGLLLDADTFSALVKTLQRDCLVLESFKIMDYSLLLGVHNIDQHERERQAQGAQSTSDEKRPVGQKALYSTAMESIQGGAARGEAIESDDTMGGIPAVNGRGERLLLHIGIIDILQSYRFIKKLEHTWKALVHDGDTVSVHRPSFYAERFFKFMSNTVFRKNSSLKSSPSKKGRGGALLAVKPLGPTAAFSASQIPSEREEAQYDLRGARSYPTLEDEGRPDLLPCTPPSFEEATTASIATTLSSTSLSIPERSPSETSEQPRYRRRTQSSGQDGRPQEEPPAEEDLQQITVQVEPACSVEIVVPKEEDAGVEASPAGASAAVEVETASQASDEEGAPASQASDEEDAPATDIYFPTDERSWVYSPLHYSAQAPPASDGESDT
Dual specificity mitogen-activated protein kinase kinase 3 (Homo sapiens), sequence (P46734 whole entry, the tested form may be a part): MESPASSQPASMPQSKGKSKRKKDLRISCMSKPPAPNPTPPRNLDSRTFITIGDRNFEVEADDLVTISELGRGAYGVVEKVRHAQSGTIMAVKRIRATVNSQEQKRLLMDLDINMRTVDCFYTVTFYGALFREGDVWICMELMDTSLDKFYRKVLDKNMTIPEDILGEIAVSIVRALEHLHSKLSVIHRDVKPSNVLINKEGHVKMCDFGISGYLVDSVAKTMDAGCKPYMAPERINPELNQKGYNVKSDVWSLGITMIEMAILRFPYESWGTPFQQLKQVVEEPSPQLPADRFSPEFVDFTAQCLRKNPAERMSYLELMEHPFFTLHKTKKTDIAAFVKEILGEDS
Mitogen-activated protein kinase 1 (Homo sapiens), sequence (P28482 whole entry, the tested form may be a part): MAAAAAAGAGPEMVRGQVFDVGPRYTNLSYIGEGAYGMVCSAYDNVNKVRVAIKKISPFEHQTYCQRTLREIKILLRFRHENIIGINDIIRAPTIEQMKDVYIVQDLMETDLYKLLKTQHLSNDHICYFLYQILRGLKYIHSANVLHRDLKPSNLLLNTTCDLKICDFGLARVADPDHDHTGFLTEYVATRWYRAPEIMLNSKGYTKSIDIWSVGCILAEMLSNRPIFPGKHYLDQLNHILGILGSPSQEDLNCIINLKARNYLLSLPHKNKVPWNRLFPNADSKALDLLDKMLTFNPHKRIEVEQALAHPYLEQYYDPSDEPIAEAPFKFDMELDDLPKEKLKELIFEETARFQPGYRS

Compound: C=CC(=O)Nc1ccccc1Nc1nc(Nc2ccc(N3CCN(C)CC3)cc2)ncc1C(=O)Nc1c(C)cccc1Cl
- Activity [1]: 100%
- Activity [2]: 100%
- Activity [3]: 100%
- Activity [4]: 100%
- Activity [5]: 99%
- Activity [6]: 100%
- Activity [7]: 100%
- Activity [8]: 21%
- Activity [9]: 69%
- Activity [10]: 91%
- Activity [11]: 100%
- Activity [12]: 90%
- Activity [13]: 100%
- Activity [14]: 99%
- Activity [15]: 100%
- Activity [16]: 100%
- Activity [17]: 100%
- Activity [18]: 100%
- Activity [19]: 100%
- Activity [20]: 97%
